Test results reported in ChEMBL document CHEMBL2429753, “Synthesis and chemical and biological comparison of nitroxyl- and nitric oxide-releasing diazeniumdiolate-based aspirin derivatives” (J Med Chem, 2013).
Activity calls are given as the source filed them. The calls are words filed in the database; no cut-off is given here.

Columns and labels:
[1] = Drug metabolism in guinea pig serum assessed as NONO-salicylate formation at 100 uM after 40 mins by HPLC analysis; type: ADME, cell-free, Cavia porcellus
How it was run: (§1)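 Compound added at 100 μM final to 0.1 M phosphate buffer, pH 7.4, with 50 μM DTPA and 2% guinea pig serum, preheated to 37°C. Reaction followed over time by reversed-phase C18 HPLC with a water/acetonitrile gradient containing 0.1% formic acid. Products identified by co-elution with authentic standards.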

[2] = Half life of the compound; type: physicochemical
[3] = Drug metabolism of the compound in guinea pig serum assessed as aspirin formation at 100 uM after 40 mins by HPLC analysis; type: ADME, cell-free, Cavia porcellus; how it was run: as §1
[4] = Drug metabolism of the compound in PBS buffer assessed as salicylate formation at pH 10 by NMR spectroscopy; type: physicochemical
[5] = tested on: HUVEC; experiment: Cytotoxicity against human HUVEC cells up to 100 uM after 48 hrs by MTT assay; type: cell-based
How it was run: (§2)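 A549 cells in RPMI 1640 with 10% FBS, and HUVECs in endothelial growth medium, both at 37°C in 5% CO2. Seeded at 8,000-10,000 per well, grown overnight, then exposed to 0-200 μM for 48 h. MTT (10 μL of 2 mg/mL) added for 1 h at 37°C, formazan dissolved in DMSO and read at 550 nm. n = 3 for A549, n = 1 for HUVEC, each at least in triplicate.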

[6] = Drug metabolism of the compound in PBS buffer assessed as accumulation of DEA/NO at pH 10 by NMR spectroscopy; type: physicochemical
[7] = Prodrug activation in guinea pig serum assessed as HNO release at 100 uM at pH > 6 by electrochemical detection method; parameters: species or system Cavia porcellus
How it was run: (§3)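 NO electrode equilibrated at room temperature in buffer of the chosen pH containing 50 μM DTPA and 2% guinea pig serum. Compound added at 100 μM (0.1% DMSO) and maximum current recorded; triplicate additions. HNO measured indirectly after adding 1 mM ferricyanide to oxidize it to NO. Mean ± SD, n = 3.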

[8] = Prodrug conversion in guinea pig serum assessed as conversion of MbO2 to metMb at 50 uM by spectrophotometr; type: ADME, Cavia porcellus
How it was run: (§4)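 MbO2 (50 μM) exposed to compound at 37°C in pH 7.4 buffer (50 μM DTPA), with or without 2% guinea pig serum and with or without 1 mM GSH. Formation of metMb followed spectrally at 30-900 s intervals for 800 s to 6 h. MbO2 autoxidation monitored separately every 600 s over 12 h. n = 3.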

[9] = tested on: Rattus norvegicus; experiment: Antiinflammatory activity in po dosed Sprague-Dawley rat assessed as inhibition of carrageenan-induced paw edema administered 1 hr prior to carrageenan challenge measured after 3 hrs; type: functional; settings: read-out: ID50 (the source's name)
How it was run: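 Rats 160-180 g (n = 3) given compound by gavage at 0.8 mmol/kg, suspended in 1% methyl cellulose in water; controls received vehicle. After 1 h, 100 μL of 1% carrageenan in 0.9% NaCl injected into the right hind paw. Paw volume read by plethysmometer at 0 and 3 h. ID50 taken from dose-response curves as the dose halving the control inflammatory response.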

[10] = tested on: Rattus norvegicus; experiment: Toxicity in Sprague-Dawley rat assessed as stomach ulcer at 1.38 mmol/kg, po after 6 hrs relative to aspirin; type: organism-based; settings: in vivo
How it was run: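 Rats fasted 24 h with water allowed, then dosed orally at 1.38 mmol/kg in 1% methylcellulose vehicle; controls received vehicle. Killed by CO2 at 6 h. Stomachs examined under a magnifying glass and ulcers scored by number and size (1 mm = 1; 1-2 mm = 2; >2 mm = length in mm). Ulcer index = total ulcer length per stomach averaged over animals (n = 4).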

[11] = Drug metabolism in guinea pig serum assessed as aspirin formation at 100 uM after 5 mins by HPLC analysis; type: ADME, cell-free, Cavia porcellus; how it was run: as §1
[12] = Drug metabolism of the compound in PBS buffer assessed as aspirin formation; type: physicochemical
[13] = Prodrug conversion of the compound assessed as conversion of MbO2 to metMb at 250 uM by spectrophotometry; type: ADME; how it was run: as §4
[14] = Half life of the compound at pH 7.4 in presence of guinea pig serum; type: physicochemical
[15] = Half life of the compound at pH 7.4; type: physicochemical
[16] = Drug metabolism of the compound in PBS buffer assessed as aspirin formation at pH 10 by NMR spectroscopy; type: physicochemical
[17] = Drug metabolism in guinea pig serum assessed as NONO-salicylate formation at 100 uM after 5 mins by HPLC analysis; type: ADME, cell-free, Cavia porcellus; how it was run: as §1
[18] = tested on: A549; experiment: Cytotoxicity against human A549 cells after 48 hrs by MTT assay; type: functional, cell-based; settings: A549, 48 h; how it was run: as §2
[19] = Drug metabolism of the compound in PBS buffer at pH 10 after 90 mins by NMR spectroscopy; type: physicochemical; settings: pH 10, 1.5 h
[20] = Drug metabolism of the compound in PBS buffer assessed as accumulation of DEA/NO at pH 10 after 10 mins by NMR spectroscopy; type: physicochemical; settings: pH 10, 10 min
[21] = tested on: A549; experiment: Cellular uptake in human A549 cells assessed as HNO/NO release at 10 uM by fluorescence asay; type: ADME, cell-based; settings: a549, 10 µM
How it was run: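 A549 cells seeded at 60,000 per well and grown 4 h, then loaded with 10 μM DAF-FM diacetate in PBS for 75 min at 37°C and washed three times. Compound added at 10 μM final (prodrugs from DMSO stock, ionic NONOates from 10 mM NaOH stock). Fluorescence at 535 nm (excitation 485 nm) followed over time at 37°C. n = 2, six replicates per plate.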

[22] = Prodrug activation in guinea pig serum assessed as HNO release at 100 uM at pH < 6 by electrochemical detection method; parameters: species or system Cavia porcellus; how it was run: as §3
[23] = tested on: Serum; experiment: Drug metabolism in fetal bovine serum by HPLC analysis; type: ADME, cell-free, Bos taurus; settings: cattle
[24] = Drug metabolism of the compound in PBS buffer assessed as acetate formation at pH 10 by NMR spectroscopy; type: physicochemical
[25] = Drug metabolism of the compound in PBS buffer assessed as salicylate formation at pH 7.4; type: physicochemical
[26] = biological target: Glyceraldehyde-3-phosphate dehydrogenase (Homo sapiens) (UniProt P04406); experiment: Inhibition of GAPDH in human A549 cells at 100 uM after 1 hr by fluorescence assay; type: cell-based
Sequence of Glyceraldehyde-3-phosphate dehydrogenase (Homo sapiens) (P04406 2-335 limits assumed): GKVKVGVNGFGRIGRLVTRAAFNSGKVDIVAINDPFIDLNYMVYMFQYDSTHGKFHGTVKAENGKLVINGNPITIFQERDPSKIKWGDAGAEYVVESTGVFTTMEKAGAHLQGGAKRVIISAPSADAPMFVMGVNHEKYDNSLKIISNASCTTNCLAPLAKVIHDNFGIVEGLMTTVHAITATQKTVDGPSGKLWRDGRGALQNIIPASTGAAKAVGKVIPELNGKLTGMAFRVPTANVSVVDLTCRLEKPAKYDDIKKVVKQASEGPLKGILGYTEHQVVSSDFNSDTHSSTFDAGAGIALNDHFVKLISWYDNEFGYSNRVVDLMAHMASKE
How it was run: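 A549 cells seeded at 30,000 per well, grown overnight and treated with 100 μM for 1 h at 37°C. Cells lysed 20 min at 4°C in KAlert buffer. Lysate mixed with KAlert mastermix and GAPDH activity read as fluorescence at 570 nm (excitation 540 nm). Mean ± SD of triplicate; one-way ANOVA against control.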

[27] = Drug metabolism of the compound in PBS buffer assessed as isopropanol formation at pH 10 by NMR spectroscopy; type: physicochemical
[28] = Prodrug conversion in guinea pig serum assessed as conversion of MbO2 to metMb at 100 uM by spectrophotometry; type: ADME, Cavia porcellus; settings: 50 or 250 µM, in the assay text read “at 50 or 250 uM” for “at 100 uM”; how it was run: as §4
[29] = Drug metabolism of the compound in PBS buffer assessed as formaldehyde formation at pH 10 by NMR spectroscopy; type: physicochemical
[30] = biological target: T1, Prostaglandin G/H synthase 2 (Homo sapiens) (UniProt P35354); experiment: Inhibition of COX-2 mediated PGE2 production in human A549 cells at 25 to 50 uM after 24 hrs by EIA; type: cell-based
T1 sequence (whole entry): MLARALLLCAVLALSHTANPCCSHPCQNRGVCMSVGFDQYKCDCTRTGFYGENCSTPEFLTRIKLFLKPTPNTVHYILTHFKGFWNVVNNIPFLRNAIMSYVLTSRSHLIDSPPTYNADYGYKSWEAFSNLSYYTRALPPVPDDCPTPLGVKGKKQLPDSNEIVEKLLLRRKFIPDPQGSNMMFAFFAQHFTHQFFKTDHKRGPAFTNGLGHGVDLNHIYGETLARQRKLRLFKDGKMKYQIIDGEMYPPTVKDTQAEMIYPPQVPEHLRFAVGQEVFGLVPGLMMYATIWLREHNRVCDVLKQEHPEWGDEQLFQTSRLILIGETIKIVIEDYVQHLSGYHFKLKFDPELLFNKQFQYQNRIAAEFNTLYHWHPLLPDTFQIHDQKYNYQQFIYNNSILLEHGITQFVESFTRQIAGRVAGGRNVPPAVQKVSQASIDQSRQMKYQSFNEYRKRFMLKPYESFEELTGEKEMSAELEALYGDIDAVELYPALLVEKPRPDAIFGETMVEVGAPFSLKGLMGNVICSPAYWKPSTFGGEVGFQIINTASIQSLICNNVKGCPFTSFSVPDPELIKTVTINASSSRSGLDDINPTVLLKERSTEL
How it was run: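 A549 cells seeded at 50,000 per well and grown 12 h, then treated with 25 or 50 μM (0.1% DMSO) for 24 h at 37°C. PGE2 in the supernatant measured by competitive AChE-tracer EIA: overnight incubation at 4°C, Ellman's reagent development, […]. Run in triplicate.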

[31] = Stability in mouse cardiomyocytes after 20 to 30 mins; type: ADME, cell-based; settings: cardiomyocyte
[32] = Cardioprotective effect in mouse cardiomyocytes assessed as reduction in time required for half relaxation from peak shortening at 500 uM relative to control; type: functional, cell-based; parameters: scale not given: the % may be the effect or the level left; settings: Cardiomyocyte
How it was run: (§5)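 Ventricular myocytes from wild-type mice aged 2-4 months, anesthetized with ip pentobarbital 100 mg/kg, superfused with compound at 500 μM. Sarcomere shortening imaged under 0.5 Hz field stimulation and length tracked by real-time Fourier transform. Relaxation taken as time from peak shortening to 50% relaxation. Ca2+ transients read by confocal microscopy after fluo-4/AM loading (20 μM, 30 min). n = 12 cells.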

[33] = Cardioprotective effect in mouse cardiomyocytes assessed as myocyte contractility measured as sarcomere shortening at 500 uM relative to control; type: functional, cell-based; settings: Cardiomyocyte; how it was run: as §5
[34] = Cardioprotective effect in mouse cardiomyocytes assessed as increase in whole calcium transient at 500 uM by confocal laser scanning microscopy relative to control; type: functional, cell-based; settings: Cardiomyocyte; how it was run: as §5

Structure (SMILES): CCN(CC)/[N+]([O-])=N/OCOC(=O)c1ccccc1O
- Drug metabolism [1]: Not Active

Structure (SMILES): CC(C)N[N+]([O-])=N[O-].[Na+]
- half-life [2]: 5.7 min

Structure (SMILES): CCN(CC)/[N+]([O-])=N/[O-].[Na+]
- half-life [2]: 2.5 min

Structure (SMILES): CC(C)N/[N+]([O-])=N/OCOC(=O)c1ccccc1O
- Drug metabolism [3]: Active

Structure (SMILES): CCN(CC)/[N+]([O-])=N/OCOC(=O)c1ccccc1OC(C)=O
- Drug metabolism [4]: Active
- Activity [5]: Non-toxic
- Drug metabolism [6]: Active
- Drug metabolism [7]: Not Active
- Drug metabolism [8]: Active
- ED50 [9]: 169 mg/kg
- UI [10]: 0
- Drug metabolism [11]: Active
- Drug metabolism [12]: Active
- Drug metabolism [13]: Active
- half-life [14]: 13 min
- half-life [15]: 36 h
- Drug metabolism [16]: Active
- Drug metabolism [17]: Active
- IC50 [18]: 135 µM
- Drug metabolism [19]: Not Active
- Drug metabolism [20]: Active
- Drug uptake [21]: Active
- Drug metabolism [22]: Not Active

Structure (SMILES): CC(=O)Oc1ccccc1C(=O)OCO/N=[N+](\[O-])NC(C)C
- Drug metabolism [4]: Active
- Activity [5]: Non-toxic
- Drug metabolism [23]: Active
- Drug metabolism [24]: Active
- Drug metabolism [25]: Active
- inhibition [26]: Active
- Drug metabolism [7]: Active
- Drug metabolism [27]: Active
- Drug metabolism [28]: Active
- ED50 [9]: 121 mg/kg
- UI [10]: 3.3
- Drug metabolism [11]: Active
- Drug metabolism [13]: Active
- Drug metabolism [29]: Active
- half-life [14]: 18 min
- inhibition [30]: Active
- half-life [15]: 7.5 h
- Stability [31]: Stable
- Drug metabolism [17]: Active
- Activity [32]: 17%
- IC50 [18]: 90 µM
- Activity [33]: 201%
- Drug uptake [21]: Active
- Activity [34]: 24%
- Drug metabolism [22]: Not Active

Structure (SMILES): CC(=O)Oc1ccccc1C(=O)O [ASPIRIN]
- ED50 [9]: 129 mg/kg
